What was measured:
[1] = tested on: Human immunodeficiency virus 1; test: Antiviral activity against HIV1 subtype G isolate G3 infected in human PBMC after 48 to 72 hrs by MTS assay; type: functional, organism-based; conditions: Human immunodeficiency virus 1, isolate G3
Procedure, shortened: (§1)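 Fresh donor PBMCs, HIV- and HBV-seronegative, were stimulated with 4 μg/ml PHA for 48 to 72 h and kept on 20 U/ml rhIL-2. Cells pooled from at least two donors were seeded at 5 × 10^4 per well and infected at MOI ~0.1. Nine compound concentrations were run in triplicate wells for 7 days.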

[2] = tested on: Human immunodeficiency virus 1; test: Antiviral activity against HIV1 subtype F isolate 93BR019 infected in human PBMC after 48 to 72 hrs by MTS assay; type: functional, organism-based; conditions: Human immunodeficiency virus 1, isolate 93BR019; procedure, shortened: as §1
[3] = tested on: Human immunodeficiency virus 1; test: Antiviral activity against HIV1 subtype B isolate 92TH026 infected in human PBMC after 48 to 72 hrs by MTS assay; type: functional, organism-based; conditions: Human immunodeficiency virus 1, isolate 92TH026; procedure, shortened: as §1
[4] = tested on: Human immunodeficiency virus 1; test: Antiviral activity against HIV1 subtype G isolate JV1083 infected in human PBMC after 48 to 72 hrs by MTS assay; conditions: Human immunodeficiency virus 1, isolate JV1083
[5] = tested on: Human immunodeficiency virus 1; test: Antiviral activity against HIV1 subtype E isolate 93TH073 infected in human PBMC after 48 to 72 hrs by MTS assay; type: functional, organism-based; conditions: Human immunodeficiency virus 1, isolate 93TH073; procedure, shortened: as §1
[6] = tested on: Human immunodeficiency virus 1; test: Antiviral activity against HIV1 4755-5 harboring reverse transcriptase 41L/44D/67N/69D/118I/210W/215Y/184V mutant gene infected in human PBMC by ELISA; type: functional, organism-based; conditions: Human immunodeficiency virus 1, 4755-5
Procedure, shortened: (§2)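 Fresh PBMCs pooled from at least two HIV- and HBV-seronegative donors, stimulated with PHA 4 μg/ml for 48–72 h and kept in rhIL-2 20 U/ml. Seeded at 5 × 10^4 cells/well and infected with RT-mutant HIV-1 clones at MOI ~0.1. Nine compound concentrations, triplicate wells, 7-day incubation. EC50 reported as mean ± SD of one to three independent experiments.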

[7] = tested on: Human immunodeficiency virus 1; test: Antiviral activity against HIV1 1617-1 harboring reverse transcriptase 69K/70G/75I/77L/116Y/151M/184V mutant gene infected in human PBMC by ELISA; type: functional, organism-based; conditions: Human immunodeficiency virus 1, 1617-1; procedure, shortened: as §2
[8] = tested on: Human immunodeficiency virus 2; test: Antiviral activity against HIV2 isolate CDC310319 infected in human PBMC after 48 to 72 hrs by MTS assay; type: functional, organism-based; conditions: Human immunodeficiency virus 2, isolate CDC310319; procedure, shortened: as §1
[9] = tested on: Human immunodeficiency virus 1; test: Antiviral activity against HIV1 subtype D isolate 92UG046 infected in human PBMC after 48 to 72 hrs by MTS assay; type: functional, organism-based; conditions: Human immunodeficiency virus 1, isolate 92UG046; procedure, shortened: as §1
[10] = Cytotoxicity against human MDM up to 1000 nM by MTS assay; type: cell-based
[11] = tested on: Human immunodeficiency virus 1; test: Antiviral activity against HIV1 subtype B isolate ADA infected in human MDM […] by MTS assay; type: functional, organism-based; conditions: Human immunodeficiency virus 1, isolate ADA
[12] = tested on: Human immunodeficiency virus 2; test: Antiviral activity against HIV2 isolate CBL-20 infected in human PBMC after 48 to 72 hrs by MTS assay; type: functional, organism-based; conditions: Human immunodeficiency virus 2, isolate CBL-20; procedure, shortened: as §1
[13] = tested on: Human immunodeficiency virus 1; test: Antiviral activity against HIV1 group O isolate BCF02 infected in human PBMC after 48 to 72 hrs by MTS assay; type: functional, organism-based; conditions: Human immunodeficiency virus 1, isolate BCF02; procedure, shortened: as §1
[14] = tested on: Human immunodeficiency virus 1; test: Antiviral activity against HIV1 subtype E isolate CMU06 infected in human PBMC after 48 to 72 hrs by MTS assay; type: functional, organism-based; conditions: Human immunodeficiency virus 1, isolate CMU06; procedure, shortened: as §1
[15] = tested on: Human immunodeficiency virus 1; test: Antiviral activity against HIV1 7324-1 harboring reverse transcriptase 41L/67N/69N/70R/215F/219E mutant gene infected in human PBMC by ELISA; type: functional, organism-based; conditions: Human immunodeficiency virus 1, 7324-1; procedure, shortened: as §2
[16] = tested on: Human immunodeficiency virus 1; test: Antiviral activity against HIV1 subtype D isolate 92UG001 infected in human PBMC after 48 to 72 hrs by MTS assay; type: functional, organism-based; conditions: Human immunodeficiency virus 1, isolate 92UG001; procedure, shortened: as §1
[17] = tested on: Human immunodeficiency virus 1; test: Antiviral activity against HIV1 subtype G isolate RU132 infected in human PBMC after 48 to 72 hrs by MTS assay; type: functional, organism-based; conditions: Human immunodeficiency virus 1, isolate RU132; procedure, shortened: as §1
[18] = tested on: Human immunodeficiency virus 1; test: Antiviral activity against HIV1 subtype C isolate 92BR025 infected in human PBMC after 48 to 72 hrs by MTS assay; type: functional, organism-based; conditions: Human immunodeficiency virus 1, isolate 92BR025; procedure, shortened: as §1
PBMC [19] = test: Cytotoxicity against human PBMC up to 1000 nM by MTS assay; type: cell-based
PBMC [20] = test: Cellular uptake in PHA/IL-2-stimulated human PBMC at 10 uM assessed as TFV-diphosphate after 24 hrs by MS/MS analysis; type: ADME, cell-based
Procedure, shortened: (§3)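 PHA-stimulated (4 μg/ml PHA, 48 to 72 h; 20 U/ml rhIL-2) human PBMCs at 2 × 10^6 cells/ml in RPMI 1640 with 15% FBS, given tenofovir or prodrug (final 0.01 to 10 μM) for 24 h at 37°C. Cells washed three times in cold 0.9% NaCl, counted, and 1 × 10^7 cell aliquots pelleted. TFV, TFV-MP and TFV-PP were separated by ion-pairing reverse-phase LC and detected by positive-ion electrospray MS. Output is pmol per 10^6 cells.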

CEM-SS = test: Cytotoxicity against human CEM-SS cells after 24 hrs by XTT assay; type: cell-based
Procedure, shortened: (§4)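 Six-concentration growth-inhibition test: 10 to 0.032 μM for the prodrug and TDF, up to 100 μM for TFV, with Triton X-100 run in parallel. Cell lines were split 1:2 the day before and seeded at 5 × 10^3 to 2 × 10^4 cells/well, with adherent lines left overnight. Dendritic cells were derived with GM-CSF/IL-4 for 7 days, then LPS 10 ng/ml for 2 days. Viability was read by XTT.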

[21] = Cytotoxicity against human ME180 cells after 24 hrs by XTT assay; type: cell-based; conditions: me-180, 24 h; procedure, shortened: as §4
[22] = Cytotoxicity against human HuH7 cells after 24 hrs by XTT assay; type: cell-based; conditions: huh-7, 24 h; procedure, shortened: as §4
PBMC [23] = test: Cytotoxicity against PHA/IL-2-stimulated human PBMC after 24 hrs by XTT assay; type: cell-based; procedure, shortened: as §4
PBMC [24] = test: Cellular uptake in PHA/IL-2-stimulated human PBMC at 1 uM assessed as TFV-monophosphate level after 24 hrs by MS/MS analysis; type: ADME, cell-based; procedure, shortened: as §3
PBMC [25] = test: Cellular uptake in human PBMC at 10 uM assessed as TFV-monophosphate after 24 hrs by MS/MS analysis; type: ADME, cell-based
Procedure, shortened: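 Human PBMCs, unstimulated or PHA/IL-2-stimulated, at 2 × 10^6 cells/ml in RPMI 1640 with 15% FBS, exposed 24 h at 37°C to final 0.01, 0.1, 1.0 or 10 μM of the prodrug, or 1.0 or 10 μM tenofovir. After cold saline washes the cells were counted and 1 × 10^7-cell pellets made. TFV, TFV-MP and TFV-PP were measured by ion-pairing LC with positive-ion electrospray MS as pmol/10^6 cells.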

PBMC [26] = test: Cellular uptake in PHA/IL-2-stimulated human PBMC at 1 uM assessed as TFV-diphosphate level after 24 hrs by MS/MS analysis; type: ADME, cell-based; procedure, shortened: as §3
[27] = Cytotoxicity against human dendritic cells after 24 hrs by XTT assay; type: cell-based; procedure, shortened: as §4

Compound | EC50 [1] [nM] | EC50 [2] [nM] | EC50 [3] [nM] | EC50 [4] [nM] | EC50 [5] [nM] | EC50 [6] [nM] | EC50 [7] [nM] | EC50 [8] [nM] | EC50 [9] [nM] | Activity [10] | EC50 [11] [nM] | EC50 [12] [nM] | EC50 [13] [nM] | EC50 [14] [nM] | EC50 [15] [nM] | EC50 [16] [nM] | EC50 [17] [nM] | EC50 [18] [nM] | Activity (PBMC [19]) | Drug uptake (PBMC [20]) [pmol/10^6 cells] | other results
Cc1cn([C@H]2C[C@H](N=[N+]=[N-])[C@@H](CO)O2)c(=O)[nH]c1=O [ZIDOVUDINE] | 4.7 | 9.6 | 2 | 4.7 | 5.5 | 100 | > 340 | 9.3 | 6.3 | Non-toxic | 2.7 | 9.3 | 1.7 | 5.5 | 330 | 6.3 | 4.7 | 4.9 | Non-toxic |  | 
CCCCCCCCCCCCCCCCOCCCOP(=O)(O)CO[C@H](C)Cn1cnc2c(N)ncnc21 [TENOFOVIR EXALIDEX] | 2.2 | 2.7 | 1.5 | 2.2 | 2.3 | 3.1 | 5 | 3.5 | 2.1 | Non-toxic | 3.1 | 3.5 | 5 | 2.3 | 3.8 | 2.1 | 2.2 | 2.8 | Non-toxic | 5.5 | Activity (CEM-SS): Non-toxic; Activity [21]: Non-toxic; Activity [22]: Non-toxic; Activity (PBMC [23]): Non-toxic; Drug uptake (PBMC [24]): 0.3 pmol/10^6 cells; Drug uptake (PBMC [25]): 0.12 pmol/10^6 cells; Drug uptake (PBMC [26]): 1.7 pmol/10^6 cells; Activity [27]: Non-toxic
C[C@H](Cn1cnc2c(N)ncnc21)OCP(=O)(O)O [TENOFOVIR ANHYDROUS] |  |  |  |  |  | 5400 | > 6500 |  |  |  |  |  |  |  | 6500 |  |  |  |  | 0.22 | Activity (CEM-SS): Non-toxic; Activity [21]: Non-toxic; Activity [22]: Non-toxic; Activity (PBMC [23]): Non-toxic; Drug uptake (PBMC [24]; BLD = below limit of detection): BLD; Drug uptake (PBMC [25]): 0.05 pmol/10^6 cells; Drug uptake (PBMC [26]): 0.05 pmol/10^6 cells; Activity [27]: Non-toxic
